Values after ≈ are worked out from the molar mass of the structure shown.
Columns and labels:
Candida albicans [1] = assay: Antifungal activity against 10^7 cells/ml Candida albicans ATCC 90028 planktonic cells by XTT reduction assay; format: functional
Method in brief: (§1)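 High-density planktonic suspensions (10^7 or 10^8 cells/ml) added to serially double-diluted drugs as in the NCCLS setup, run in parallel in RPMI 1640 + 2% glucose and YNB + 100 mM glucose. Viability read by XTT (1 mg/ml) with menadione (0.4 mM stock, 5:1), 3 h dark at 37°C, A490 minus blank wells. MIC50 = lowest concentration giving 50% reduction versus drug-free control.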

Candida albicans [2] = assay: Antifungal activity against 10^7 cells/ml wild-type Candida albicans BF-1 planktonic cells by XTT reduction assay; format: functional; method in brief: as §1
Candida albicans [3] = assay: Antifungal activity against 10^8 cells/ml Candida albicans ATCC 90028 planktonic cells by XTT reduction assay; format: functional; method in brief: as §1
Candida albicans [4] = assay: Antifungal activity against 10^8 cells/ml wild-type Candida albicans BF-1 planktonic cells by XTT reduction assay; format: functional
Method in brief: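 Planktonic suspensions at 1 × 10^8 cells/ml added to twofold serial drug dilutions in 96-well plates (NCCLS format). Run in parallel in RPMI 1640 + 2% glucose and YNB + 100 mM glucose. Readout by XTT reduction: XTT–menadione in PBS, 3 h at 37°C in the dark, A490 minus blank. MIC50 is 50% reduction vs drug-free control.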

Candida albicans [5] = assay: Antifungal activity against 24 hrs cultures of 10^7 cells/ml Candida albicans ATCC 90028 biofilms by XTT reduction assay; format: functional
Method in brief: (§2)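 Washed late-exponential cells at 1 × 10^7 cells/ml in YNB + 100 mM glucose were adhered 1.5 h at 37°C with shaking at 75 rpm, washed, then grown 24 or 48 h at 37°C, 75 rpm. Biofilms were washed and exposed 24 or 48 h at 37°C to twofold dilutions in RPMI + 2% glucose. Read by XTT at A490. MIC50 is 50% reduction vs drug-free control. Three experiments, four replicates.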

Candida albicans [6] = assay: Antifungal activity against 24 hrs cultures of 10^7 cells/ml wild-type Candida albicans BF-1 biofilms by XTT reduction assay; format: functional; method in brief: as §2
Candida albicans [7] = assay: Antifungal activity against 10^3 cells/ml Candida albicans SC5314 by NCCLS method; format: functional
Method in brief: (§3)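 Planktonic broth microdilution per NCCLS (CLSI): inoculum from 24-h SDA cultures adjusted to 0.5 McFarland at 520 nm, diluted in RPMI 1640 to about 0.5 × 10^3 to 2.5 × 10^3 cells/ml. Cells exposed to twofold drug dilutions, incubated 35°C for 48 h, then MIC read. Three separate occasions.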

Candida albicans [8] = assay: Antifungal activity against 10^8 cells/ml Candida albicans SC5314 planktonic cells by XTT reduction assay; format: functional; method in brief: as §1
Candida albicans [9] = assay: Antifungal activity against 24 hrs cultures of 10^7 cells/ml Candida albicans SC5314 biofilms by XTT reduction assay; format: functional; conditions: SC5314, 24 h; method in brief: as §2
Candida albicans [10] = assay: Antifungal activity against 24 hrs cultures of 10^7 cells/ml Candida albicans ATCC 90028 planktonic cells by XTT reduction method; format: functional
Method in brief: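 Standard 1 × 10^7 cells/ml suspension in YNB + 100 mM glucose propagated planktonically 24 h alongside age-matched biofilms, then exposed to twofold drug dilutions. Metabolic activity read by XTT–menadione reduction, 3 h dark, 37°C, A490 background-subtracted. MIC50 is the 50% reduction point versus drug-free control.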

Candida albicans [11] = assay: Antifungal activity against 24 hrs cultures of 10^7 cells/ml Candida albicans BF-1 planktonic cells by XTT reduction method; format: functional
Method in brief: (§4)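 Age-matched planktonic cultures were grown from the same 1 × 10^7 cells/ml YNB + 100 mM glucose suspension under the biofilm conditions for 24 or 48 h. They were tested against twofold drug dilutions by XTT reduction (3 h at 37°C in the dark, A490 minus blank). MIC50 is 50% reduction vs drug-free control.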

Candida albicans [12] = assay: Antifungal activity against 48 hrs cultures of 10^7 cells/ml Candida albicans ATCC 90028 planktonic cells by XTT reduction method; format: functional; method in brief: as §4
Candida albicans [13] = assay: Antifungal activity against 48 hrs cultures of 10^7 cells/ml Candida albicans BF-1 planktonic cells by XTT reduction method; format: functional; method in brief: as §4
Candida albicans [14] = assay: Antifungal activity against 24 hrs cultures of 10^7 cells/ml Candida albicans ATCC 90028 biofilms by XTT reduction method; format: functional; method in brief: as §2
Candida albicans [15] = assay: Antifungal activity against 24 hrs cultures of 10^7 cells/ml Candida albicans BF-1 biofilms by XTT reduction method; format: functional; method in brief: as §2
Candida albicans [16] = assay: Antifungal activity against 48 hrs cultures of 10^7 cells/ml Candida albicans ATCC 90028 biofilms by XTT reduction method; format: functional; method in brief: as §2
Candida albicans [17] = assay: Antifungal activity against 48 hrs cultures of 10^7 cells/ml Candida albicans BF-1 biofilms by XTT reduction method; format: functional; method in brief: as §2
Candida albicans [18] = assay: Antifungal activity against 24 hrs cultures of 10^7 cells/ml biofilm-derived Candida albicans ATCC 90028 planktonic cells hrs by XTT reduction method; format: functional
Method in brief: (§5)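 Biofilms grown from 1 × 10^7 cells/ml (YNB + 100 mM glucose, 1.5 h adherence, 37°C, 75 rpm) for 24 or 48 h, washed, scraped and moved to wells of serially double-diluted drugs. Incubated with drug 24 or 48 h, then XTT–menadione read at 490 nm. MIC50 = 50% reduction versus drug-free control.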

Candida albicans [19] = assay: Antifungal activity against 24 hrs cultures of 10^7 cells/ml biofilm-derived Candida albicans BF-1 planktonic cells hrs by XTT reduction method; format: functional
Method in brief: (§6)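 Biofilms grown 24 or 48 h from 1 × 10^7 cells/ml were washed, scraped and transferred into plates of twofold serially diluted drugs. They were incubated 24 or 48 h. MIC was read by XTT reduction (3 h at 37°C in the dark, A490 minus blank) as 50% reduction vs drug-free control.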

Candida albicans [20] = assay: Antifungal activity against 48 hrs cultures of 10^7 cells/ml biofilm-derived Candida albicans ATCC 90028 planktonic cells hrs by XTT reduction method; format: functional; method in brief: as §6
Candida albicans [21] = assay: Antifungal activity against 48 hrs cultures of 10^7 cells/ml biofilm-derived Candida albicans BF-1 planktonic cells hrs by XTT reduction method; format: functional; method in brief: as §5
Candida albicans [22] = assay: Ratio of MIC for 10^8 cells/ml wild-type Candida albicans BF-1 to MIC for 10^7 cells/ml wild-type Candida albicans BF-1 grown as planktonic cells; format: functional; method in brief: as §1
Candida albicans [23] = assay: Antifungal activity against 10^3 cells/ml Candida albicans ATCC 90028 by NCCLS method; format: functional; method in brief: as §3
Candida albicans [24] = assay: Antifungal activity against 10^3 cells/ml wild-type Candida albicans BF-1 by NCCLS method; format: functional; method in brief: as §3
Candida albicans [25] = assay: Antifungal activity against 10^5 cells/ml Candida albicans ATCC 90028 by EUCAST method; format: functional
Method in brief: (§7)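 EUCAST AFST planktonic broth microdilution: RPMI 1640 plus 2% glucose, inoculum 0.5 × 10^5 to 2.5 × 10^5 cells/ml, twofold drug dilutions. Performed on three different occasions.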

Candida albicans [26] = assay: Antifungal activity against 10^5 cells/ml wild-type Candida albicans BF-1 by EUCAST method; format: functional; method in brief: as §7
Candida albicans [27] = assay: Antifungal activity against 48 hrs cultures of 10^8 cells/ml Candida albicans ATCC 90028 biofilms by XTT reduction assay; conditions: ATCC 90028, 48 h
Candida albicans [28] = assay: Antifungal activity against 48 hrs cultures of 10^8 cells/ml wild-type Candida albicans BF-1 biofilms by XTT reduction assay; conditions: BF-1, 48 h
Candida albicans [29] = assay: Antifungal activity against 48 hrs cultures of 10^7 cells/ml Candida albicans ATCC 90028 biofilms by XTT reduction assay; format: functional; method in brief: as §2
Candida albicans [30] = assay: Antifungal activity against 48 hrs cultures of 10^7 cells/ml wild-type Candida albicans BF-1 biofilms by XTT reduction assay; format: functional; method in brief: as §2

Nc1nc(=O)[nH]cc1F [FLUCYTOSINE]
MIC (Candida albicans [1]): 6.5 µg/mL (≈ 0.0504 mM)
MIC (Candida albicans [2]): 6.5 µg/mL (≈ 0.0504 mM)
MIC (Candida albicans [3]): > 420 µg/mL
MIC (Candida albicans [4]): > 420 µg/mL
MIC (Candida albicans [5]; ATCC 90028, 24 h): > 420 µg/mL
MIC (Candida albicans [6]; BF-1, 24 h): > 420 µg/mL
MIC (Candida albicans [7]): 0.8 µg/mL (≈ 0.0062 mM)
MIC (Candida albicans [8]): > 420 µg/mL
MIC (Candida albicans [9]): > 420 µg/mL
MIC (Candida albicans [10]; ATCC 90028, 24 h): > 420 µg/mL
MIC (Candida albicans [11]; BF-1, 24 h): > 420 µg/mL
MIC (Candida albicans [12]; ATCC 90028, 48 h): > 420 µg/mL
MIC (Candida albicans [13]; BF-1, 48 h): > 420 µg/mL
MIC (Candida albicans [14]; ATCC 90028, 24 h): > 420 µg/mL
MIC (Candida albicans [15]; BF-1, 24 h): > 420 µg/mL
MIC (Candida albicans [16]; ATCC 90028, 48 h): > 420 µg/mL
MIC (Candida albicans [17]; BF-1, 48 h): > 420 µg/mL
MIC (Candida albicans [18]; ATCC 90028, 24 h): > 420 µg/mL
MIC (Candida albicans [19]; BF-1, 24 h): > 420 µg/mL
MIC (Candida albicans [20]; ATCC 90028, 48 h): > 420 µg/mL
MIC (Candida albicans [21]; BF-1, 48 h): > 420 µg/mL
Ratio (Candida albicans [22]): >1000
MIC (Candida albicans [23]): 0.8 µg/mL (≈ 0.0062 mM)
MIC (Candida albicans [24]): 0.8 µg/mL (≈ 0.0062 mM)
MIC (Candida albicans [25]): 0.8 µg/mL (≈ 0.0062 mM)
MIC (Candida albicans [26]): 0.8 µg/mL (≈ 0.0062 mM)
MIC (Candida albicans [27]): > 420 µg/mL
MIC (Candida albicans [28]): > 420 µg/mL

NYSTATIN
MIC (Candida albicans [1]): 2 µg/mL
MIC (Candida albicans [2]): 2 µg/mL
MIC (Candida albicans [3]): 8 µg/mL
MIC (Candida albicans [4]): 16 µg/mL
MIC (Candida albicans [5]): 16 µg/mL
MIC (Candida albicans [6]): 32 µg/mL
MIC (Candida albicans [29]): 16 µg/mL
MIC (Candida albicans [30]): 32 µg/mL
MIC (Candida albicans [10]): 2 µg/mL
MIC (Candida albicans [11]): 4 µg/mL
MIC (Candida albicans [12]): 8 µg/mL
MIC (Candida albicans [13]): 16 µg/mL
MIC (Candida albicans [14]): 16 µg/mL
MIC (Candida albicans [15]): 32 µg/mL
MIC (Candida albicans [16]): 16 µg/mL
MIC (Candida albicans [17]): 32 µg/mL
MIC (Candida albicans [18]): 2 µg/mL
MIC (Candida albicans [19]): 4 µg/mL
MIC (Candida albicans [20]): 8 µg/mL
MIC (Candida albicans [21]): 16 µg/mL
Ratio (Candida albicans [22]): 8
MIC (Candida albicans [23]): 1 µg/mL
MIC (Candida albicans [24]): 2 µg/mL
MIC (Candida albicans [25]): 1 µg/mL
MIC (Candida albicans [26]): 2 µg/mL
